Hits are enriched below; roughly 2.9% of the tested compounds scored in any of these assays.
OX1R antag-1 = OX1R (human) antagonism | AID 485270 | 330,000 compounds, 1.8% hits | inhibition, % at 6.6 µM | O43613 | OX1R-expressing cells, FRET antagonist read-out; in the data active = inhibition mostly above about 38%, no sharp cut-off; inactive = mostly below about 40%
Target sequence (O43613 whole entry, looked up): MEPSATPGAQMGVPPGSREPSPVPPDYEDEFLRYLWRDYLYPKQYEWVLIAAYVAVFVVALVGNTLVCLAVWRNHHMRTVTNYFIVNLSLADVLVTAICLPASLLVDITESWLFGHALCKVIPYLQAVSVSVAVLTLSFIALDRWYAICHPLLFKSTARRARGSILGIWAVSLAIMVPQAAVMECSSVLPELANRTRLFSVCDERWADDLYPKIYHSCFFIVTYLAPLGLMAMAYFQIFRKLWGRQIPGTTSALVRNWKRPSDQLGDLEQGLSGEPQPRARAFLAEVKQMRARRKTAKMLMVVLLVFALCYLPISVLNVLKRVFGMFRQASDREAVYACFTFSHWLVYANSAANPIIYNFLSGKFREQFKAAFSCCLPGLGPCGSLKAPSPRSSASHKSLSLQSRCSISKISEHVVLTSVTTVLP
CHO-K1 Ca antag = M1 antagonist counterscreen hit in parental CHO-K1 cells. AID 602250. 360,000 compounds, 0.6% hits. ATP-induced calcium, Fluo-8 fluorescence. inhibition, % at 3 µM;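 active = inhibition above a per-plate cutoff, the plate's mean sample inhibition plus 3 SD, cut at about 24% in these data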
M1 PAM parental = nonselective activator or artifact in parental CHO-K1 calcium assay. ATP EC20, Fluo-8 calcium fluorescence; 0% at ATP EC20, 100% at ATP max. activation, % at 3 µM. 360,000 compounds, 0.02% hits;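 active = activation above the run cutoff, the mean activation of all test compounds plus 3 SD, cut at about 40% in these data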;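 also: peak over basal fluorescence ratio in a 140 s read after ATP addition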
CHO-K1 Ca ag = nonselective activator or artifact in parental CHO-K1 cells | Fluo-8 calcium fluorescence; scaled to maximal ATP response, vehicle zero | activation, % at 3 µM | 360,000 compounds, 0.48% hits | AID 602248; in the data active = activation above about 15%;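 also: untransfected CHO-K1 host cells lacking M1 receptor as counterscreen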
OX1R antag-2 = antagonists of human orexin 1 receptor; inhibition, % at 5 µM; AID 434989; CHO/OX1R cells, Fluo-8 calcium fluorescence, orexin A; 330,000 compounds, 0.43% hits;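 active = inhibition above its plate's threshold, mean inhibition of all tested compounds on the plate plus 3 SD, cut at about 37% in these data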
CHO parental Ca = counter-screen for OX1R antagonists: effect in parental CHO cells | parental CHO-K1, ATP-induced calcium, Fluo-8 fluorescence | inhibition, % at 5.6 µM | 330,000 compounds, 0.63% hits | AID 463079;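 active = inhibition above that plate's mean sample inhibition plus 3 SD, cut at about 26% in these data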
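Assay system – parental CHO cells · Reagent – ATP stimulus · Detection – intracellular calcium via Fluo-8 no-wash fluorescent dye · Evaluation – percent inhibition of ATP-evoked calcium rise, normalized to controls · Controls – ATP wells versus no-ATP DMSO wells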
OX1R Fluo8 conf = confirmation of human orexin 1 receptor antagonists | shares compounds with OX1R antag-2 | CHO/OX1R cells, orexin A calcium Fluo-8 fluorescence | inhibition, % at 5 µM | 1,100 compounds, 38% hits | AID 492963; in the data active = inhibition above about 29%
CHO Ca triplic = signal in parental CHO cells, OX1R antagonist counter-screen; inhibition, % at 5.6 µM; parental CHO-K1, ATP-induced calcium, Fluo-8 fluorescence; 1,100 compounds, 9.3% hits; shares compounds with OX1R antag-2; AID 492965;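 active = inhibition above a per-plate limit, the mean inhibition of that plate's test compounds plus 3 SD, cut at about 25% in these data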
OX1R HTRF confirm = confirmation of human orexin 1 receptor antagonists, HTRF format | 1,800 compounds, 49% hits | shares compounds with OX1R antag-1 | inhibition, % at 6.6 µM | OX1R-expressing cells, HTRF antagonist assay; in the data active = inhibition above about 55%;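 also: CHO cells expressing OX1R stimulated with orexin A at about EC80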
CHO-K1 HTRF = counter-screen: parental CHO-K1 HTRF response; inhibition, % at 6.6 µM; 1,800 compounds, 48% hits; shares compounds with OX1R antag-1; AID 493232; parental CHO-K1 cells, HTRF counterscreen; in the data active = inhibition above about 17%
Each line names hits and unclear results; the compound was inactive in the other large screens (follow-up assays come after a bar, where shown).

COc1cc(/C=C2\S/C(=N/S(=O)(=O)Cc3ccccc3)NC2=O)c([N+](=O)[O-])cc1OC	none
COc1ccc(S(=O)(=O)n2nc(-c3cc(OC)c(OC)c(OC)c3)cc2N)cc1OC	none
CCOC(=O)[C@@H]1[C@H]2COc3ccccc3[C@H]2N2C(=O)N(c3ccccc3)C(=O)[C@]12C	none
CCc1cc2c(SCC(=O)N(CC)c3c(N)n(Cc4ccccc4)c(=O)[nH]c3=O)ncnc2s1	OX1R antag-1 84 | OX1R Fluo8 conf 48 | CHO Ca triplic inactive | OX1R HTRF confirm 93 | CHO-K1 HTRF inactive
Cc1ccc(S(=O)(=O)N2CCN(CC(=O)Nc3ccc(N4CCOCC4)cc3)CC2)cc1C	none
CCn1c(C)csc1=NC(=O)c1ccccc1O	OX1R antag-1 95.0, OX1R antag-2 54.0 | OX1R Fluo8 conf 41.8 | CHO Ca triplic inactive | OX1R HTRF confirm 90.5 | CHO-K1 HTRF inactive
Cc1cc(SCC(=O)OC(C)C(=O)N(C)c2ccccc2)nc2ccccc12 (stereo not drawn)	OX1R antag-1 38, OX1R antag-2 48 | OX1R Fluo8 conf inactive | CHO Ca triplic inactive | OX1R HTRF confirm 61 | CHO-K1 HTRF inactive
Cc1cccc(OCC(=O)Nc2ccc(N3CCN(C(=O)c4ccco4)CC3)cc2)c1	CHO-K1 Ca antag 29, CHO-K1 Ca ag 16, OX1R antag-2 53 | OX1R Fluo8 conf 50 | CHO Ca triplic 51
COc1ccccc1OCC(=O)N/N=C1\CCCCc2ccccc21	none
COc1cc(Cl)c(C)cc1NC(=O)c1cccc(OC)c1OC	OX1R antag-1 69.6 | OX1R Fluo8 conf inactive | CHO Ca triplic inactive | OX1R HTRF confirm 81.7 | CHO-K1 HTRF inactive
CCN(Cc1cc2cc(C)ccc2[nH]c1=O)C(=O)c1cccc([N+](=O)[O-])c1	none
O=C1CN(C(=O)COc2ccc([N+](=O)[O-])cc2Cl)c2ccccc2N1	none
CCCCc1ccc(S(=O)(=O)NCCc2ccncc2)cc1	OX1R antag-1 76.0 | OX1R Fluo8 conf inactive | CHO Ca triplic inactive | OX1R HTRF confirm inactive | CHO-K1 HTRF inactive
COc1ccccc1C(=O)NCCc1c(C)[nH]c2c(C)ccc(F)c12	OX1R antag-1 50 | OX1R Fluo8 conf inactive | CHO Ca triplic inactive | OX1R HTRF confirm inactive | CHO-K1 HTRF inactive
COc1ccccc1CNS(=O)(=O)c1ccc2c(c1)CC(C)N2C(=O)C1CCC1 (stereo not drawn)	OX1R antag-1 59.9, CHO-K1 Ca antag 31.2, OX1R antag-2 55.1 | OX1R Fluo8 conf 30.4 | CHO Ca triplic inactive | OX1R HTRF confirm 67.9 | CHO-K1 HTRF inactive
Cn1nnnc1SCCNC(=O)C1CCC(=O)N(CCc2cccc(F)c2)C1 (stereo not drawn)	none
CN(C)c1ccc(/C=C/c2ccc3ccccc3n2)cc1	OX1R antag-1 75.2, OX1R antag-2 62.2 | OX1R Fluo8 conf 52.2 | CHO Ca triplic inactive | OX1R HTRF confirm 80.1 | CHO-K1 HTRF inactive
N/C(=N\OC(=O)c1ccc(Cl)c(Cl)c1)c1ccccn1	none
Cc1ccccc1-n1nnnc1SCc1csc(-c2ccccc2)n1	none | OX1R Fluo8 conf inactive | CHO Ca triplic inactive
CC(C(=O)Nc1ccccc1)c1ccc(-c2ccccc2)c(F)c1 (stereo not drawn)	OX1R antag-2 39.8 | OX1R Fluo8 conf inactive | CHO Ca triplic inactive
Cc1ccc(S(=O)(=O)CCC(=O)N2CCN(c3ccc([N+](=O)[O-])cc3)CC2)cc1	none
Cc1ccc(C)c(OCC(=O)N/N=C/c2c(C)nn(-c3ccccc3)c2Cl)c1	none (no result: CHO-K1 Ca antag, M1 PAM parental, CHO-K1 Ca ag) | OX1R Fluo8 conf inactive | CHO Ca triplic inactive
COc1ccc(/C=c2\s/c(=C/C(=O)c3ccc(C)cc3)[nH]c2=O)c(OC)c1	OX1R antag-1 78.6, OX1R antag-2 47.1 | OX1R Fluo8 conf inactive | CHO Ca triplic inactive | OX1R HTRF confirm 93.1 | CHO-K1 HTRF inactive
O=C(NC(Cc1c[nH]c2ccccc12)C(=O)N/N=C/c1ccc(Cl)cc1)c1cccs1 (stereo not drawn)	OX1R antag-1 98.3, OX1R antag-2 48.5 | OX1R Fluo8 conf 64.0 | CHO Ca triplic inactive | OX1R HTRF confirm 80.7 | CHO-K1 HTRF inactive
COc1cccc2[nH]c(C(=O)NC(C)c3ccccc3)cc12 (stereo not drawn)	none
Cc1ccsc1/C=N/N=C1\C(=O)Nc2ccccc21	OX1R antag-1 91 | OX1R Fluo8 conf 36 | CHO Ca triplic inactive | OX1R HTRF confirm 93 | CHO-K1 HTRF inactive
COc1cccc(-c2nc(CS(=O)(=O)CC(=O)Nc3cc(OC)ccc3OC)c(C)o2)c1	OX1R antag-1 78.4 | OX1R Fluo8 conf inactive | CHO Ca triplic inactive | OX1R HTRF confirm 84.9 | CHO-K1 HTRF inactive
Cc1cccc(C)c1NC(=O)CNC(=O)CCCN1C(=O)c2cccc3cccc(c23)C1=O	none
C=CCSC1=C(C#N)C(c2ccccc2Cl)C(C(=O)c2cccs2)C(O)(C(F)(F)F)N1 (stereo not drawn)	OX1R antag-1 103.6, OX1R antag-2 41.8 | OX1R Fluo8 conf 79.0 | CHO Ca triplic inactive | OX1R HTRF confirm 88.7 | CHO-K1 HTRF inactive
COc1ccc2oc(=Nc3cc(F)ccc3F)c(C(N)=O)cc2c1	OX1R antag-1 87.0 | OX1R Fluo8 conf 42.7 | CHO Ca triplic inactive | OX1R HTRF confirm 75.5 | CHO-K1 HTRF inactive
Cc1nc2cc(NC(=O)COc3ccccc3C#N)ccc2n1-c1ccccc1	OX1R antag-1 122.3, OX1R antag-2 102.4 | OX1R Fluo8 conf 83.0 | CHO Ca triplic inactive | OX1R HTRF confirm 92.3 | CHO-K1 HTRF inactive
CCOC(=O)c1c(C)[nH]c(C)c1C(=O)Cn1nnc(-c2ccccc2C)n1	OX1R antag-1 54.5 | OX1R Fluo8 conf 28.9 | CHO Ca triplic inactive | OX1R HTRF confirm 64.6 | CHO-K1 HTRF inactive
Cc1c(NS(=O)(=O)c2cccc(C(=O)OCC(=O)N(C)C3CCCCC3)c2)c(=O)n(-c2ccccc2)n1C	OX1R antag-1 98, OX1R antag-2 37 | OX1R Fluo8 conf 58 | CHO Ca triplic inactive | OX1R HTRF confirm 90 | CHO-K1 HTRF inactive
COc1cc(NC(=O)Cn2nnc(-c3ccccc3N)n2)cc(OC)c1	none
Cc1cc(OCC(=O)Nc2ccc(N3CCN(C(=O)c4ccco4)CC3)cc2)cc(C)c1Cl	none
Cc1cnc(NC(=O)c2ccc(-c3nc4ccccc4s3)o2)s1	OX1R antag-1 106.4, OX1R antag-2 82.0 | OX1R Fluo8 conf 82.8 | CHO Ca triplic inactive | OX1R HTRF confirm 100.7 | CHO-K1 HTRF inactive
CC(C)N(Cc1cc2ccccc2[nH]c1=O)C(=O)c1cccc([N+](=O)[O-])c1	none
COc1ccc(OC)c(NC(=O)COC(=O)Cc2ccc(-c3ccccc3)cc2)c1	none

Screening results deposited in PubChem BioAssay by The Scripps Research Institute Molecular Screening Center.
